How the values were obtained:
[1] = test system: NCI 60-cell line screen; conditions: cited from earlier work
[2] = test system: MDA-MB-231 breast cancer cells; test: DNA fragmentation analysis; type: cell-based, human
[3] = test system: MDA-MB-231; type: cell-based, human
[4] = test system: small panel of cell lines (five human tumor cell lines, MCF-10A, NIH/3T3); test: MTT cytotoxicity assay, summary over the panel of cell lines; type: cell-based
[5] = test system: U937 cells; test: Cell cycle analysis by flow cytometry; type: cell-based, human; conditions: 90 nM, 48 h
Summary of the method: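 Exponentially growing U937 cells in RPMI-1640 with 10% FBS received test compound in DMSO (final 90 nM) or an equal amount of DMSO. After 48 h at 37 °C in CO2, cells were PBS-washed, fixed overnight in 70% ice-cold ethanol at 4 °C, and RNase-treated (100 µg/ml, 37 °C, 30 min).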

[6] = test system: U937 cells; test: Cell apoptosis analysis by flow cytometry; type: cell-based, human; conditions: 90 nM, 48 h, control cells 13.2%

## C/C=C(\C)C(=O)O[C@@H]1[C@@H](O)[C@@H]2O[C@H]3[C@H](O[C@@H](CCC)CCCCCCC(=O)CCC(=O)OC[C@@H](O2)[C@H]1OC(=O)/C=C/c1ccccc1)O[C@H](C)[C@H](OC(C)=O)[C@@H]3O [Ipomoeassin A]
[1]
  growth inhibition of different cancer cells: strong and selective growth inhibition

## CN[C@@H]1C[C@H]2O[C@@](C)([C@@H]1OC)n1c3ccccc3c3c4c(c5c6ccccc6n2c5c31)C(=O)NC4 [staurosporine, reference compound]
[2]; 750 nM staurosporine (Figure 5), MDA-MB-231
  DNA fragmentation (positive control): smaller DNA fragments

## C/C=C(\C)C(=O)O[C@@H]1[C@@H](O)[C@@H]2O[C@H]3[C@H](O[C@@H](CCCCC)CCCCCCC(=O)CCC(=O)OC[C@@H](O2)[C@H]1OC(=O)/C=C/c1ccccc1)O[C@H](C)[C@H](OC(C)=O)[C@@H]3O [Ipomoeassin F]
[3]
  IC90: 100 nM
[4]; U937 vs MCF7
  difference in toxicity between two cancer cell lines (U937 and MCF7): ~ 8 fold
[4]; tumor lines vs MCF-10A and NIH/3T3
  selectivity between tumor and non-tumor cell lines: no selectivity between tumor and non-tumor cell lines was observed
[5]
  G1 arrest: ~ 25%
  reduction of cell population in the G2/M phase: ~ 21%
[6]
  percentage of apoptotic cells: 33.6%
[2]; 100 nM ipomoeassin F (IC90), MDA-MB-231, 72 h
  DNA fragmentation: smaller DNA fragments
